Results from different studies.
Each line is one published result; the experiments were not run side by side.
EGFR del747-752/P753S: Epidermal growth factor receptor (EGFR, Homo sapiens, UniProt P00533, del747-752/P753S)
EGFR del752-759: Epidermal growth factor receptor (EGFR, Homo sapiens, UniProt P00533, del752-759)
EGFR del746-750: Epidermal growth factor receptor (EGFR, Homo sapiens, UniProt P00533, del746-750)
EGFR A750P/del747-749: Epidermal growth factor receptor (EGFR, Homo sapiens, UniProt P00533, A750P/del747-749)
EGFR G719S: Epidermal growth factor receptor (EGFR, Homo sapiens, UniProt P00533, G719S)
EGFR del747-750/T751S: Epidermal growth factor receptor (EGFR, Homo sapiens, UniProt P00533, del747-750/T751S)
EGFR L858R/T790M: Epidermal growth factor receptor (EGFR, Homo sapiens, UniProt P00533, L858R/T790M)
EGFR: Epidermal growth factor receptor (EGFR, Homo sapiens, UniProt P00533)
EGFR G719C: Epidermal growth factor receptor (EGFR, Homo sapiens, UniProt P00533, G719C)
EGFR L858R: Epidermal growth factor receptor (EGFR, Homo sapiens, UniProt P00533, L858R)

CNC(=O)[C@@H]1CC[C@@H](n2c(-c3ccc4cnccc4c3)nc3ccc(C(=O)NCc4cccc(C(N)=O)c4)cc32)C1  remaining binding (EGFR del747-752/P753S; binding; competition with immobilised ligand; 1 µM): 100%
C[C@H](NC(=O)c1cnc2n1[C@](C)(Cc1ccc(C#N)cc1)C(=O)N2c1cc(Cl)c(F)c(Cl)c1)C(=O)NC1(c2ccccn2)CC1  remaining binding (EGFR del752-759; cell-free assay; competition with immobilised ligand; 1 µM): 100%
O=C(Nc1c[nH]nc1C(=O)NC1CCNCC1)c1cc(F)cc(F)c1  remaining binding (EGFR del746-750; binding; competition with immobilised ligand; 1 µM): 100%
Nc1ncc2c(n1)-c1c([nH]c3ccc(C#CC4CC4)cc13)CCCC2  remaining binding (EGFR A750P/del747-749; binding; competition with immobilised ligand; 1 µM): 84%
c1cncc(-c2cccc(Nc3nccc(NC4CCCCC4)n3)c2)c1  remaining binding (EGFR del746-750; binding; competition with immobilised ligand; 10 µM): 38%
O=C(Nc1cccnn1)N1CC(C/C=C/c2cncc(Oc3ccc(C(F)(F)F)cn3)n2)C1  remaining binding (EGFR G719S; cell-free assay; competition with immobilised ligand; 1 µM): 100%
CN(C)c1nccc(-c2cnn3ncccc23)n1  remaining binding (Epidermal growth factor receptor (EGFR, Homo sapiens, UniProt P00533, L861Q); binding; 1 µM): 90%
O=C(c1ccc(Nc2ncc(Cl)c(-c3ccc(Cl)s3)n2)cc1)N1CCC(N2CCCC2)CC1  remaining binding (EGFR A750P/del747-749; binding; competition with immobilised ligand; 1 µM): 72%
O=C(NC1CCC1)c1ccc2nc(-c3cccc(NS(=O)(=O)NCCN4CCCCC4)c3)cn2c1  remaining binding (EGFR del747-750/T751S; cell-free assay; competition with immobilised ligand; 10 µM): 100%
O=C(NCCCN1CCOCC1)c1ccc(Nc2nccc(-c3cc4ccccc4s3)n2)cc1  remaining binding (EGFR A750P/del747-749; binding; competition with immobilised ligand; 1 µM): 100%
Cc1cnn2ncc(-c3ccnc(N(C)C)n3)c2c1  remaining binding (EGFR L858R/T790M; binding; 1 µM): 100%
COc1cnc(Nc2cccc(S(N)(=O)=O)c2)nc1N1CCN(c2ccccc2)C(=O)C1  remaining binding (EGFR del747-752/P753S; binding; competition with immobilised ligand; 1 µM): 75%
CN(c1ccnc(CNc2nc(Nc3ccc4c(c3)CC(=O)N4)ncc2C(F)(F)F)n1)S(C)(=O)=O  remaining binding (EGFR del747-750/T751S; cell-free assay; competition with immobilised ligand; 1 µM): 83%
CN(C)c1nccc(-c2cnc3ncccn23)n1  remaining binding (EGFR; binding; 1 µM): 63%
COc1ncc2cc3ccccc3nc2c1C#N  remaining binding (EGFR del746-750; cell-free assay; competition with immobilised ligand; 5 µM): 87%
O=C(c1ccc(Nc2nccc(-c3cc4ccccc4s3)n2)cc1)N1CCC(N2CCCC2)CC1  remaining binding (EGFR L858R/T790M; binding; competition with immobilised ligand; 1 µM): 58%
CN(C)C(=O)Cn1cc(-c2nc([C@@](C)(c3ccc(-c4cnc(N)nc4)cc3)C3CC3)no2)cn1  remaining binding (EGFR; cell-free assay; competition with immobilised ligand; 1 µM): 93%
O=C(NCC1CCOCC1)c1n[nH]cc1NC(=O)c1c(F)cccc1F  remaining binding (EGFR G719S; binding; competition with immobilised ligand; 1 µM): 100%
Cc1c(-c2ccccc2)oc2c(C(=O)OCCN3CCCCC3)cccc2c1=O  remaining binding (EGFR; cell-free assay; competition with immobilised ligand; 0.1 µM): 100%
CN1CCN(c2ccc(Nc3nccc(-c4ccccc4)n3)cc2C(F)(F)F)CC1  remaining binding (EGFR G719C; binding; 10 µM): 64%
CC(=O)N1CCC(c2ccc(C(=O)NC(=N)N)cc2C(F)(F)F)CC1  remaining binding (EGFR del747-750/T751S; cell-free assay; competition with immobilised ligand; 1 µM): 100%
F[C@@H]1CCN(c2nccc(-c3cnn4ncccc34)n2)C1  remaining binding (EGFR L858R/T790M; binding; 1 µM): 100%
COc1cnc(Nc2cccc(S(N)(=O)=O)c2)nc1N1CCN(c2ccccc2)CC1  remaining binding (EGFR A750P/del747-749; binding; competition with immobilised ligand; 1 µM): 100%
O=C(c1ccc(Nc2ncc(Cl)c(-c3cc4ccccc4s3)n2)cc1)N1CCC(N2CCCC2)CC1  remaining binding (EGFR L858R/T790M; binding; competition with immobilised ligand; 1 µM): 64%
c1cnn2ncc(-c3ccnc(N4CCC45COC5)n3)c2c1  remaining binding (EGFR; binding; 1 µM): 100%
O=C(NCCCN1CCOCC1)c1ccc(Nc2ncc(Cl)c(-c3ccc(Cl)s3)n2)cc1  remaining binding (EGFR G719C; binding; competition with immobilised ligand; 1 µM): 100%
O=C(NCCCC1CCCCC1)c1ccc(CNC(=O)c2cnn(-c3ccccc3)c2C(F)(F)F)cc1  remaining binding (EGFR L858R/T790M; cell-free assay; competition with immobilised ligand; 0.1 µM): 95%
CN1CCN(c2ccc(Nc3nccc(-c4cccc([N+](=O)[O-])c4)n3)cc2C(F)(F)F)CC1  remaining binding (Epidermal growth factor receptor (EGFR, Homo sapiens, UniProt P00533, T790M); binding; 10 µM): 45%
C[C@H](c1cccc(C#N)c1)n1cc(Cl)cc(C(N)=O)c1=N  remaining binding (EGFR L858R; cell-free assay; competition with immobilised ligand; 1 µM): 86%
Cc1cnc(Nc2ccc(C(=O)N3CCC(N4CCCC4)CC3)cc2)nc1-c1cc2ccccc2s1  remaining binding (EGFR L858R; binding; competition with immobilised ligand; 1 µM): 72%
CN(C)c1ncc(F)c(-c2cnn3ncccc23)n1  remaining binding (EGFR G719S; binding; 1 µM): 100%
CNCc1ccccc1-c1csc([C@H](C)Nc2nc(C)nc3cc(OC)c(OC)cc23)c1  remaining binding (EGFR del747-752/P753S; cell-free assay; competition with immobilised ligand; 1 µM): 100%
C[C@@H]1CCN(c2nccc(-c3cnn4ncccc34)n2)C1  remaining binding (EGFR del752-759; binding; 1 µM): 88%
CCN1CCN(Cc2ccc(C(=O)Nc3ccc(C)c(Oc4ccc5c(c4)CC(=O)N5)c3)cc2C(F)(F)F)CC1  remaining binding (EGFR del752-759; binding; competition with immobilised ligand; 1 µM): 100%
